From ChEMBL document CHEMBL4196161, “Lead Optimization of 5-Aryl Benzimidazolone- and Oxindole-Based AMPA Receptor Modulators Selective for TARP γ-8” (ACS Med Chem Lett, 2018)
In brackets after ≈: the same amount, converted by molar mass.

What was measured:
[1] = Thermodynamic solubility of the compound in simulated gastric fluid at pH 1.6 incubated under stirred condition for 3 days; assay type: physicochemical; conditions: read-out: Therm_solubility
How it was run: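 Thermodynamic solubility (μM) determined in simulated gastric fluid at pH 1.6 and in fasted state simulated intestinal fluid at pH 6.5.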

[2] = Cmax in Sprague-Dawley rat at 5 mg/kg, po administered as single dose by LC-MS/MS analysis; assay type: ADME, organism-based; parameters: dose 5 mg/kg, route oral; conditions: in vivo
How it was run: (§1)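 Sprague–Dawley rats (n = 3/group) given compound as a solution in 20% HP-β-CD, 1 mg/kg i.v. and 5 mg/kg p.o.; plasma pharmacokinetics derived from these arms.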

[3] = Protein binding in human plasma assessed as unbound fraction at 1 uM measured after 6 hrs by equilibrium dialysis method; assay type: ADME, cell-free
How it was run: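 Human or rat plasma protein binding at 1 μM compound, expressed as fraction unbound (fub).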

Rattus norvegicus [4] = assay: Hepatotoxicity in Sprague-Dawley rat assessed as necrosis at 20 to 60 mg/kg, po measured after 14 days by histological analysis; assay type: toxicity, organism-based; conditions: in vivo, 336 h
How it was run: (§2)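 Repeat-dose toleration study in rats over 14 days at 20 and 60 mg/kg/day; CNS observations recorded and liver assessed by histological analysis.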

[5] = Apparent permeability across basolateral to apical side in MDCK-MDR1 cells at 5 uM measured after 60 mins by LC-MS/MS analysis; assay type: ADME, cell-based, Canis lupus familiaris; conditions: dog
How it was run: (§3)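 Bidirectional apparent permeability measured in Madin–Darby canine kidney cells transfected with the MDR1 (P-gp) gene; Papp reported in ×10–6 cm/s.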

Rattus norvegicus [6] = assay: Ex vivo receptor occupancy at GluA/TARPgamma8 Sprague-Dawley rat assessed as plasma concentration causing 50% reduction in [3H]JNJ-56022486 receptor labeling in hippocampus po measured after 10 mins by autoradiography
[7] = Ratio of unbound brain to plasma concentration in Sprague-Dawley rat at 1 mg/kg, iv or 5 mg/kg, po administered as single dose by LC-MS/MS analysis; assay type: ADME, organism-based; conditions: brain and plasma, read-out: K(p,uu,brain)
[8] = Apparent permeability across apical to basolateral side in MDCK-MDR1 cells at 5 uM measured after 60 mins by LC-MS/MS analysis; assay type: ADME, cell-based, Canis lupus familiaris; conditions: dog; how it was run: as §3
Rattus norvegicus [9] = assay: Ex vivo receptor occupancy at GluA/TARPgamma8 in po dosed Sprague-Dawley rat assessed as brain concentration causing 50% reduction in [3H]JNJ-56022486 receptor labeling in hippocampus at Tmax by autoradiography; assay type: functional, organism-based
How it was run: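 Oral dose–response in Sprague–Dawley rats, n = 3/dose (8 doses in one study; vehicle 0.5% HPMC or 20% HP-β-CD); hippocampal occupancy measured at Tmax by ex vivo autoradiography using [3H]-12; EC50 expressed against plasma (ng/mL) or brain (ng/g) exposure, ED50 against dose.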

[10] = Clearance in Sprague-Dawley rat at 1 mg/kg, iv administered as single dose by LC-MS/MS analysis; assay type: ADME, organism-based; conditions: in vivo
How it was run: (§4)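 Single 1 mg/kg i.v. dose as a solution to Sprague–Dawley rats (n = 3/group); vehicle 20% HP-β-CD in one study series, 1:1 PEG400/H2O in the other; plasma PK parameters derived.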

[11] = Volume of distribution at steady state in Sprague-Dawley rat at 1 mg/kg, iv or 5 mg/kg, po administered as single dose by LC-MS/MS analysis; assay type: ADME, organism-based; conditions: in vivo, read-out: Vdss; how it was run: as §4
[12] = Half life in Sprague-Dawley rat at 1 mg/kg, iv administered as single dose by LC-MS/MS analysis; assay type: ADME, organism-based; conditions: in vivo; how it was run: as §4
[13] = Thermodynamic solubility of the compound in fasted state simulated intestinal fluid at pH 6.5 incubated under stirred condition for 3 days; conditions: read-out: Therm_solubility
[14] = Oral bioavailability in Sprague-Dawley rat at 5 mg/kg administered as single dose by LC-MS/MS analysis; assay type: ADME, organism-based; conditions: in vivo; how it was run: as §1
Rattus norvegicus [15] = assay: Ex vivo receptor occupancy at GluA/TARPgamma8 in po dosed Sprague-Dawley rat assessed as reduction in [3H]JNJ-56022486 receptor labeling in hippocampus measured within 10 mins by autoradiography; assay type: functional
Rattus norvegicus [16] = assay: Toxicity in po dosed Sprague-Dawley rat assessed as effect on central nervous system functions measured after 14 days; assay type: organism-based; conditions: in vivo, 336 h; how it was run: as §2

In the case of `O=c1[nH]c2ccc(-c3c(Cl)cccc3OC(F)(F)F)cc2[nH]1`, the solubility thermodynamic at 72 h [1] is reported as < 4 µM, the Cmax [2] is reported as 1030 ng/mL and the fraction unbound at 6 h, 1 µM [3] is reported as 0.3. The Activity (Rattus norvegicus [4]) was “Toxic”, the Papp B→A at 1 h, 5 µM [5] was 24 ×10⁻⁶ cm/s and the EC50 (Rattus norvegicus [6]) was 0.145 µg/mL (≈ 0.441 µM). For the same compound, the Kp uu [7] was 0.6, the Papp A→B at 1 h, 5 µM [8] was 22 ×10⁻⁶ cm/s and the EC50 (Rattus norvegicus [9]) was 545 ng/g. The clearance [10] was 6.9 mL/min/kg, the Vd [11] was 3.3 L/kg and the half-life [12] was 348 min. The solubility thermodynamic at 72 h [13] was 74 µM (≈ 24.3 µg/mL), the bioavailability [14] was 133% and the ED50 (Rattus norvegicus [15]) was 0.5 mg/kg. For the same compound, the Activity (Rattus norvegicus [16]) was “Non-Toxic”.
